Assay results published in ChEMBL document CHEMBL3861974, “Discovery of a Selective Aurora A Kinase Inhibitor by Virtual Screening” (J Med Chem, 2016).
Calls of active or inactive are those of the source. The rule behind the calls is not given here.

Key:
[1] = biological target: T1, Phosphatidylinositol 5-phosphate 4-kinase type-2 gamma (Homo sapiens, UniProt Q8TBX8); assay: Binding affinity to human PIP5K2C expressed in Escherichia coli BL21 cells incubated for 1 hr by active site directed binding competition assay
T1 sequence (Q8TBX8 whole entry): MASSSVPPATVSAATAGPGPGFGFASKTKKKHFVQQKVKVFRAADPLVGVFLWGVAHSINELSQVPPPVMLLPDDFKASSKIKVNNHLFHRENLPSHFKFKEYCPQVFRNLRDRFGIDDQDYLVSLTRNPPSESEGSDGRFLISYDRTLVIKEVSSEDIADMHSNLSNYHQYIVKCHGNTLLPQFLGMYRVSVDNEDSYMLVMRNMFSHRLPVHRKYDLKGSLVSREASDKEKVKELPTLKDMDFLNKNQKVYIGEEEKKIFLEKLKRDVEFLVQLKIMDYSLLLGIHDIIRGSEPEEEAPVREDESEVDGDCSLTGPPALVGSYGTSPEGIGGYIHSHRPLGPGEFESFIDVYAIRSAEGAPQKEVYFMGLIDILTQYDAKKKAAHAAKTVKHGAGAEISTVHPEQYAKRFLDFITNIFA
How it was run: (§1)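 Kinome scan of 456 kinases using an active-site-directed binding competition assay, followed by determination of binding affinities (Kd). Aurora B in this scan was free enzyme without INCENP.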

Aurora kinase B [2] = biological target: T2, Aurora kinase B (Homo sapiens, UniProt Q96GD4); assay: Inhibition of Aurora B kinase in human HeLa Kyoto cells assessed as effect on distribution of phspho-histone H3 ser10 level incubated for 20 hrs
T2 sequence (Q96GD4 whole entry): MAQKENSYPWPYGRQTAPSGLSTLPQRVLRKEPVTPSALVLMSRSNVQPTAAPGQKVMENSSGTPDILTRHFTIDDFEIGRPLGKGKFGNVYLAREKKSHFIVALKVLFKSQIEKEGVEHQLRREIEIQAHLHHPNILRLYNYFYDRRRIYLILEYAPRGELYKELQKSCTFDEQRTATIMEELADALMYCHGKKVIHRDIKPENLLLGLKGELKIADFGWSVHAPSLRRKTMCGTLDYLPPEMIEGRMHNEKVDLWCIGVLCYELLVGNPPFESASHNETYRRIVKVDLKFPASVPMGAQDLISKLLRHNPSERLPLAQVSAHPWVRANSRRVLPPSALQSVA

[3] = biological target: Aurora kinase B/Inner centromere protein (Homo sapiens, UniProt Q96GD4); assay: Inhibition of Aurora-B/INCENP (unknown origin) using biotinylated STK2 substrate incubated for 30 mins by HTRF assay; assay type: protein-complex assay
Sequence of Aurora kinase B/Inner centromere protein (Q96GD4 whole entry): as above
Sequence of Aurora kinase B/Inner centromere protein (Q9NQS7 whole entry, further chain): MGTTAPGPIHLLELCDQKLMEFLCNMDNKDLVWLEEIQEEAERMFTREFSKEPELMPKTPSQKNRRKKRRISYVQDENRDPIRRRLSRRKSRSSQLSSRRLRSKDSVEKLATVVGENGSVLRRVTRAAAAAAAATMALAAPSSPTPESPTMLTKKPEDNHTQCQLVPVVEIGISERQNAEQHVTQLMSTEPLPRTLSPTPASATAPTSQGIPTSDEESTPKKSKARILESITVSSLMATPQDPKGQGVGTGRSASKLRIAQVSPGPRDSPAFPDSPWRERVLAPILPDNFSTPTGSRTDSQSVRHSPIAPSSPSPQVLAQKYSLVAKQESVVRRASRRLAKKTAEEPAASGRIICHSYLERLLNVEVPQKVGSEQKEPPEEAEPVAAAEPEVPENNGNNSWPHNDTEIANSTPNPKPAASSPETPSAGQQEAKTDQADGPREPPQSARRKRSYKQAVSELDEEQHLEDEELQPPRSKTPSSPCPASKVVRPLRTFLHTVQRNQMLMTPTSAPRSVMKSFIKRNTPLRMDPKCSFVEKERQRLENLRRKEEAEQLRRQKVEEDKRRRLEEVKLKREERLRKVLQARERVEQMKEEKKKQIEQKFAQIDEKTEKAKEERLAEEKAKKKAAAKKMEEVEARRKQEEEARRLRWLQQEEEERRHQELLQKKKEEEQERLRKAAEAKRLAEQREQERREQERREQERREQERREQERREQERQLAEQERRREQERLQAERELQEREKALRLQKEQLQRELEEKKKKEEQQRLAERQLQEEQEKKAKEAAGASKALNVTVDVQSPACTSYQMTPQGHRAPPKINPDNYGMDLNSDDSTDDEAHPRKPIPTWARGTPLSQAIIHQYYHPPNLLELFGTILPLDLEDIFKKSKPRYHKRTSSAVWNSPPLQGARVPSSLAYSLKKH
How it was run: (§2)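 Biochemical kinase inhibition was read by HTRF with 20 µM ATP. Aurora B was assayed as its complex with the activator INCENP. For Aurora A, IC50 curves were recorded at different TPX2 concentrations.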

[4] = biological target: T3, Aurora kinase A (Homo sapiens) (UniProt O14965); assay: Binding affinity to His-tagged human Aurora A kinase ([…] residues) expressed in Escherichia coli BL21 (DE3) Rosetta cells assessed as reduction in Aurora A binding to TPX-labeled human TPX2 N-terminal domain (1 to 43 residues) at 125 uM incubated for 30 mins by microscale thermophoresis method
T3 sequence (whole entry): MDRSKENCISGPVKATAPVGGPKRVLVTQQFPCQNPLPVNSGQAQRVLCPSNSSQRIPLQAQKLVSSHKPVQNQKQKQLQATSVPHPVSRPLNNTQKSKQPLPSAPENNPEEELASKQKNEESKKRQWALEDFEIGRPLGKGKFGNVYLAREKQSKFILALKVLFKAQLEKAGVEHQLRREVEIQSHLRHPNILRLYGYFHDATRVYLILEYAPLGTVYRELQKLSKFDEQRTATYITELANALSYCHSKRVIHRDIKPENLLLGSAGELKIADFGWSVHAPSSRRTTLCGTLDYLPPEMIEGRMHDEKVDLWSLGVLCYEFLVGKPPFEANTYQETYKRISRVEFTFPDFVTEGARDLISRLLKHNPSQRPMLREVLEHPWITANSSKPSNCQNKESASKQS

Aurora kinase A = biological target: T4, Aurora kinase A (Homo sapiens, UniProt O14965); assay: Inhibition of His-tagged human Aurora A kinase ([…] residues) expressed in Escherichia coli BL21 (DE3) Rosetta cells using biotinylated STK2 substrate incubated for 30 mins in presence of 0.002 uM TPX2 by HTRF assay; how it was run: as §2
T4 sequence (O14965 whole entry): T3 sequence (whole entry)

[5] = biological target: Death-associated protein kinase 2 (Homo sapiens, UniProt Q9UIK4); assay: Binding affinity to human DAPK2 expressed in Escherichia coli BL21 cells incubated for 1 hr by active site directed binding competition assay; how it was run: as §1
Sequence of Death-associated protein kinase 2 (Q9UIK4 whole entry): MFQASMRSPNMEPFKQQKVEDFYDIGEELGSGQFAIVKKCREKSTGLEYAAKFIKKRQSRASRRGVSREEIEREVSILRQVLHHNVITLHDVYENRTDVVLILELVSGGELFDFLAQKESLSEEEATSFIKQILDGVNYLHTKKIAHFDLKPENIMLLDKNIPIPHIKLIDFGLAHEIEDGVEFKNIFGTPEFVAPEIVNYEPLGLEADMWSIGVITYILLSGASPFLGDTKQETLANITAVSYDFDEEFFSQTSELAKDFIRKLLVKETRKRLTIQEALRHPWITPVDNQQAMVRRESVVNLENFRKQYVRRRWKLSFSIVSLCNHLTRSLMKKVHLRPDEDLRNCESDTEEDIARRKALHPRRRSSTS

Aurora kinase B [6] = biological target: T2, Aurora kinase B; assay: Inhibition of Aurora B kinase in human HeLa Kyoto cells assessed as induction of accumulation of cells at 16N DNA contant incubated for 48 hrs at 10 uM by flow cytometry; assay type: cell-based
How it was run: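 Cells were treated for 48 h, stained with propidium iodide, and DNA content was analysed by flow cytometry. Cells with 8N and 16N DNA content were scored as a readout of defective cytokinesis.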

[7] = biological target: T3, Aurora kinase A (Homo sapiens); assay: Inhibition of Aurora A kinase localization at spindle microtubules in human HeLa Kyoto cells at 10 uM incubated for 20 hrs; assay type: cell-based
How it was run: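 HeLa Kyoto cells were treated overnight, then immunostained for Aurora A and TPX2 with DNA counterstain. Aurora A at spindle microtubules versus centrosomes was assessed by fluorescence imaging.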

CCc1ccc(/N=C2\S/C(=C\c3ccnc(Nc4ccc(C(=O)O)cn4)c3)C(=O)N2C)cc1
Kd [1]: 480 nM
IC50 (Aurora kinase B [2]): > 25000 nM
IC50 [3]: 150 nM
Activity [4]: Active
IC50 (Aurora kinase A): 1.7 nM
Kd [5]: 450 nM
inhibition (Aurora kinase B [6]): Active
inhibition [7]: Active
